Measurements as given in ChEMBL document CHEMBL1151835, “Micropeptins from the freshwater cyanobacterium Microcystis aeruginosa (NIES-100)” (J Nat Prod, 2009).
Values after ≈ are worked out from the molar mass of the structure shown. Active and inactive are the calls of the source. The calls are words filed in the database; no cut-off is given here.

What was measured:
[1] = Inhibition of trypsin
[2] = Inhibition of trypsin at 20 ug/ml
[3] = Inhibition of chymotrypsin
Method in brief: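 Alpha-chymotrypsin type II was made up at 15 U/mL in 50 mM Tris-HCl (pH 7.6). The enzyme and test solution were preincubated at 37 °C for 5 min. Substrate solution was N-succinyl-L-phenylalanyl-p-nitroanilide, 1 mg/mL in buffer. After adding it, absorbance at 405 nm was read at once and again after 30 min at 37 °C.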

[4] = molecular target: Prothrombin (Homo sapiens) (UniProt P00734); assay: Inhibition of thrombin at 20 ug/ml

IC50 [1] | Activity [2] | IC50 [3] | Activity [4] | Compound
0.25 µg/mL (≈ 0.253 µM) | – | – | – | CCCCCC(=O)N[C@@H](CCC(=O)O)C(=O)N[C@@H]1C(=O)N[C@@H](CCCNC(=N)N)C(=O)N[C@H]2CC[C@@H](O)N(C2=O)[C@@H](CC(C)C)C(=O)N(C)[C@@H](Cc2ccc(O)cc2)C(=O)N[C@@H](C(C)C)C(=O)O[C@@H]1C [MICROPEPTIN B]
– | inactive | 1.1 µg/mL (≈ 1.07 µM) | inactive | CCCCCC(=O)N[C@@H](CCC(=O)O)C(=O)N[C@@H]1C(=O)N[C@@H](Cc2ccc(O)cc2)C(=O)N[C@H]2CC[C@@H](O)N(C2=O)[C@@H](Cc2ccccc2)C(=O)N(C)[C@@H](Cc2ccc(O)cc2)C(=O)N[C@@H](C(C)C)C(=O)O[C@@H]1C [MICROPEPTIN C]
– | inactive | 1.2 µg/mL (≈ 1.14 µM) | inactive | CCCCCCCC(=O)N[C@@H](CCC(=O)O)C(=O)N[C@@H]1C(=O)N[C@@H](Cc2ccc(O)cc2)C(=O)N[C@H]2CC[C@@H](O)N(C2=O)[C@@H](Cc2ccccc2)C(=O)N(C)[C@@H](Cc2ccc(O)cc2)C(=O)N[C@@H](C(C)C)C(=O)O[C@@H]1C [MICROPEPTIN D]
– | inactive | 1 µg/mL (≈ 1.01 µM) | inactive | CCCCCC(=O)N[C@@H](CCC(=O)O)C(=O)N[C@@H]1C(=O)N[C@@H](Cc2ccc(O)cc2)C(=O)N[C@H]2CC[C@@H](O)N(C2=O)[C@@H](CC(C)C)C(=O)N(C)[C@@H](Cc2ccc(O)cc2)C(=O)N[C@@H](C(C)C)C(=O)O[C@@H]1C [MICROPEPTIN E]
3 µg/mL (≈ 2.85 µM) | – | – | – | CCCCCC(=O)N[C@@H](CCC(=O)O)C(=O)N[C@@H]1C(=O)N[C@@H](Cc2ccc(O)cc2)C(=O)N[C@H]2CC[C@@H](O)N(C2=O)[C@@H](Cc2ccccc2)C(=O)N(C)[C@@H](Cc2c[nH]c3ccccc23)C(=O)N[C@@H](C(C)C)C(=O)O[C@@H]1C [MICROPEPTIN T 1]

Compound | IC50 [1] | Activity [2] | IC50 [3] | Activity [4]
CCCCCCCC(=O)N[C@@H](CCC(=O)O)C(=O)N[C@@H]1C(=O)N[C@@H](Cc2ccc(O)cc2)C(=O)N[C@H]2CC[C@@H](O)N(C2=O)[C@@H](CC(C)C)C(=O)N(C)[C@@H](Cc2ccc(O)cc2)C(=O)N[C@@H](C(C)C)C(=O)O[C@@H]1C [MICROPEPTIN F] | – | inactive | 1.5 µg/mL (≈ 1.47 µM) | inactive
